In ChEMBL document CHEMBL4024783, “Alkylated Piperazines and Piperazine-Azole Hybrids as Antifungal Agents” (J Med Chem, 2018):
In brackets after ≈: the same amount, converted by molar mass. Activity calls are given as the source filed them. The calls are words filed in the database; no cut-off is given here.

What was measured:
Candida parapsilosis [1] = experiment: Antifungal activity against Candida parapsilosis ATCC 22019 after 48 hrs in the presence of 10% FBS by broth dilution method; format: functional; settings: Lodderomyces parapsilosis, ATCC 22019, 48 h
Candida albicans [2] = experiment: Antibiofilm activity against voriconazole resistant Candida albicans ATCC 64124 sessile cells incubated for 24 hrs by XTT reduction assay; format: functional; settings: ATCC 64124, 24 h
Summary of the method: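 Strain B grown overnight in YPD broth at 35 °C, diluted to OD600 0.1 (~10^6 CFU/mL), then grown statically for 24 h at 37 °C to form biofilm. Washed with PBS, then drug in RPMI 1640 at 0.12–62.5 µg/mL for 24 h at 37 °C. Read-out: XTT 0.5 mg/mL with menadione 1 µM, 2 h, A490. SMIC50/SMIC80 are 50%/80% decreases versus drug-free biofilm. Duplicate.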

Candida albicans [3] = experiment: Antifungal activity against Candida albicans ATCC 10231 after 48 hrs by broth dilution method; format: functional; settings: ATCC 10231, 48 h
Candida parapsilosis [4] = experiment: Antifungal activity against Candida parapsilosis ATCC 22019 after 48 hrs by broth dilution method; format: functional; settings: for MIC: Lodderomyces parapsilosis, ATCC 22019, 48 h
Aspergillus nidulans [5] = experiment: Antifungal activity against Aspergillus nidulans ATCC 38163 after 48 hrs in the presence of 10% FBS by broth dilution method; format: functional; settings: ATCC 38163, 48 h
Pichia kudriavzevii = experiment: Antifungal activity against Candida krusei ATCC 6258 after 48 hrs by broth dilution method; format: functional; settings: for MIC: Pichia kudriavzevii, ATCC 6258, 48 h
Summary of the method: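 Yeasts tested per CLSI M27-A3 with minor changes. An overnight YPD culture (35 °C, 200 rpm) was adjusted to OD600 0.12 and diluted in MOPS-buffered RPMI 1640 (pH 7.0) to a final 1–2 × 10^3 CFU/mL. Compounds 0.015–31.3 µg/mL, DMSO <1.25%.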

Aspergillus flavus = experiment: Antifungal activity against Aspergillus flavus ATCC MYA-3631 after 48 hrs by broth dilution method; format: functional; settings: ATCC MYA-3631, 48 h
[6] = Solubility of the compound in DMSO; format: physicochemical
[7] = Aqueous solubility of the compound; format: physicochemical; settings: buffer
Nakaseomyces glabratus [8] = experiment: Antifungal activity against Candida glabrata ATCC 2001 after 48 hrs by broth dilution method; format: functional, CBS 138; settings: for MIC: Nakaseomyces glabratus, CBS 138, 48 h
Aspergillus terreus = experiment: Antifungal activity against Aspergillus terreus ATCC MYA-3633 after 48 hrs by broth dilution method; format: functional; settings: for MIC: Aspergillus terreus, ATCC MYA-3633, 48 h
Summary of the method: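 Molds tested per CLSI M38-A2. Spores were harvested from sporulating PDA cultures by filtering through glass wool and counted on a hemocytometer. Serial dilutions (0.03–31.3 µg/mL) were made in RPMI 1640 buffered to pH 7.0 with 0.165 M MOPS, final inoculum 5 × 10^5 CFU/mL.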

Candida albicans [9] = experiment: Ratio of MIC80 for voriconazole resistant Candida albicans ATCC 64124 sessile cells to MIC for voriconazole resistant Candida albicans ATCC 64124; format: functional
Candida albicans [10] = experiment: Antifungal activity against Candida albicans ATCC 10231 after 48 hrs in the presence of 10% FBS by broth dilution method; format: functional; settings: ATCC 10231, 48 h
Candida albicans [11] = experiment: Antifungal activity against itraconazole and fluconazole resistant Candida albicans ATCC 90819 after 48 hrs by broth dilution method; format: functional; settings: for MIC: Candida albicans, ATCC 90819, 48 h
Summary of the method: (§1)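 CLSI M27-A3 broth microdilution with minor modifications. Overnight YPD culture grown at 35 °C, 200 rpm, adjusted to OD600 0.12, diluted in RPMI 1640 buffered to pH 7.0 with 0.165 M MOPS to a final 1–2 × 10^3 CFU/mL. Test compounds at 0.015–31.3 µg/mL, 48 h at 35 °C, DMSO <1.25%. […] Triplicate.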

Aspergillus nidulans [12] = experiment: Antifungal activity against Aspergillus nidulans ATCC 38163 after 48 hrs by broth dilution method; format: functional; settings: for MIC: Aspergillus nidulans, ATCC 38163, 48 h
Summary of the method: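 A. nidulans run per CLSI M38-A2. PDA spores were filtered through glass wool and counted by hemocytometer. Test range 0.03–31.3 µg/mL in MOPS-buffered RPMI 1640 (pH 7.0), final 5 × 10^5 CFU/mL.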

Aspergillus nidulans [13] = experiment: Ratio of MIC in presence of 10% FBS to MIC in absence of 10% FBS for Aspergillus nidulans ATCC 38163; format: functional
Summary of the method: (§2)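 MIC broth dilution run in parallel in RPMI 1640 with or without 10% fetal bovine serum against C. albicans ATCC 10231, C. parapsilosis ATCC 22019 and A. nidulans ATCC 38163.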

Candida albicans [14] = experiment: Antifungal activity against itraconazole and fluconazole resistant Candida albicans ATCC MYA-1237 after 48 hrs by broth dilution method; format: functional; summary of the method: as §1
Candida albicans [15] = experiment: Ratio of MIC in presence of 10% FBS to MIC in absence of 10% FBS for Candida albicans ATCC 10231; format: functional; summary of the method: as §2
Candida parapsilosis [16] = experiment: Ratio of MIC in presence of 10% FBS to MIC in absence of 10% FBS for Candida parapsilosis ATCC 22019; format: functional; summary of the method: as §2
A549 = experiment: Cytotoxicity against human A549 cells up to 31 ug/ml after 24 hrs by resazurin-based fluorescence assay; format: cell-based; settings: a549, 24 h
Summary of the method: (§3)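 Cells grown in DMEM with 10% FBS at 37 °C, 5% CO2, and seeded at 10000 (HEK-293) or 3000 (BEAS-2B, A549) per well. After 16 h, exposed 24 h to 0.13–31 µg/mL final in medium with 0.1–0.4% DMSO. Resazurin added for 6–10 h; fluorescence read at 560/590 nm and survival normalized to DMSO control after background subtraction. Triton X-100 12.5% v/v positive control; duplicate.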

Candida albicans [17] = experiment: Antifungal activity against Candida albicans ATCC 64124 after 48 hrs by broth dilution method; format: functional; summary of the method: as §1
Candida albicans [18] = experiment: Antifungal activity against itraconazole and fluconazole susceptible Candida albicans ATCC MYA-2310 after 48 hrs by broth dilution method; format: functional
HEK293 = experiment: Cytotoxicity against HEK293 cells up to 31 ug/ml after 24 hrs by resazurin-based fluorescence assay; format: cell-based; settings: human, hek293, 24 h; summary of the method: as §3
Candida albicans [19] = experiment: Antifungal activity against itraconazole and fluconazole resistant Candida albicans ATCC MYA-1003 after 48 hrs by broth dilution method; format: functional; summary of the method: as §1
Candida albicans [20] = experiment: Antifungal activity against itraconazole and fluconazole susceptible Candida albicans ATCC MYA-2876 after 48 hrs by broth dilution method; format: functional
BEAS-2B = experiment: Cytotoxicity against human BEAS2B cells up to 31 ug/ml after 24 hrs by resazurin-based fluorescence assay; format: cell-based; summary of the method: as §3
Candida albicans [21] = experiment: Inhibition of 14alpha-demethylase in Candida albicans ATCC 10231 assessed as total sterol levels at 0.12 ug/mL by GC-MS analysis; parameters: scale not given: the % may be the effect or the level left
Candida parapsilosis [22] = experiment: Fungistatic activity against Candida parapsilosis ATCC 22019 at 1 to 4 times MIC incubated for 24 hrs by time kill assay; format: functional
Summary of the method: (§4)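 Overnight YPD cultures diluted in RPMI 1640 to an inoculum of 1–4 × 10^5 CFU/mL. […] Final volume 4 mL, 35 °C, 200 rpm, 24 h. Sampled at 0, 3, 6, 9, 12 and 24 h, serially diluted and plated on PDA. Colonies counted after 48 h (24 h for strain A). Detection limit 100 CFU/mL. Duplicate.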

Candida albicans [23] = experiment: Inhibition of 14alpha-demethylase in Candida albicans ATCC 10231 assessed as lanosterol levels at 0.12 ug/mL by GC-MS analysis; parameters: scale not given: the % may be the effect or the level left
Summary of the method: (§5)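 Sterols were extracted from treated C. albicans ATCC 10231 (strain A) cells and profiled by GC-MS. Each sterol (lanosterol, ergosterol, eburicol, 14α-methyl ergosta-8,24(28)-diene-3β,6α-diol) is reported as a percentage of the sterol composition. A DMSO-treated culture served as the no-drug comparison.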

Candida albicans [24] = experiment: Inhibition of 14alpha-demethylase in Candida albicans ATCC 10231 assessed as ergosterol levels at 0.12 ug/mL by GC-MS analysis; parameters: scale not given: the % may be the effect or the level left; summary of the method: as §5
Nakaseomyces glabratus [25] = experiment: Fungistatic activity against Candida glabrata ATCC 2001 at 4 times MIC incubated for 24 hrs by time kill assay; format: functional; settings: CBS 138; summary of the method: as §4
Candida albicans [26] = experiment: Inhibition of 14alpha-demethylase in Candida albicans ATCC 10231 assessed as 14alpha-methyl ergosta-8,24(28)-dien-3beta,6alpha-diol levels at 0.12 ug/mL by GC-MS analysis; parameters: scale not given: the % may be the effect or the level left; summary of the method: as §5
Candida albicans [27] = experiment: Inhibition of 14alpha-demethylase in Candida albicans ATCC 10231 assessed as eburicol levels at 0.12 ug/mL by GC-MS analysis; parameters: scale not given: the % may be the effect or the level left; summary of the method: as §5
Candida albicans [28] = experiment: Fungistatic activity against Candida albicans ATCC 10231 at 1 to 4 times MIC incubated for 24 hrs by time kill assay; format: functional; summary of the method: as §4

SMILES	MIC (Candida parapsilosis [1])	MIC50 (Candida albicans [2])	MIC80 (Candida albicans [2])	MIC (Candida albicans [3])	MIC (Candida parapsilosis [4])	MIC (Aspergillus nidulans [5])	MIC (Pichia kudriavzevii)	MIC (Aspergillus flavus)	solubility [6]	solubility [7]	MIC (Nakaseomyces glabratus [8])	MIC (Aspergillus terreus)	Ratio (Candida albicans [9])	MIC (Candida albicans [10])	MIC (Candida albicans [11])	MIC (Aspergillus nidulans [12])	also measured
CCCCCCCCCCN1CCN(CC(O)(Cn2cncn2)c2ccc(Cl)cc2Cl)CC1 (stereo unspecified)	0.24 µg/mL	15.6 µg/mL (≈ 31.4 µM)	31.3 µg/mL (≈ 63 µM)	3.9 µM (≈ 1.94 µg/mL)	0.48 µM (≈ 0.238 µg/mL)	3.9 µg/mL	3.9 µM (≈ 1.94 µg/mL)	7.9 µM (≈ 3.92 µg/mL)	Soluble	Soluble	2 µM (≈ 0.993 µg/mL)	7.9 µM (≈ 3.92 µg/mL)	1 - 2	1.95 µg/mL	7.9 µM (≈ 3.92 µg/mL)	7.9 µM (≈ 3.92 µg/mL)	
CCCCCCCCCCCCCCN1CCNCC1	7.8 µg/mL	15.6 µg/mL (≈ 55.2 µM)	62.5 µg/mL (≈ 221 µM)	3.5 µM (≈ 0.989 µg/mL)	3.5 µM (≈ 0.989 µg/mL)	7.8 µg/mL	3.5 µM (≈ 0.989 µg/mL)	3.5 µM (≈ 0.989 µg/mL)	Soluble	Soluble	3.5 µM (≈ 0.989 µg/mL)	3.5 µM (≈ 0.989 µg/mL)	16 - 64	7.8 µg/mL	6.9 µM (≈ 1.95 µg/mL)	3.5 µM (≈ 0.989 µg/mL)	Ratio (Aspergillus nidulans [13]): 2 - 8; MIC (Candida albicans [14]; Candida albicans, ATCC MYA-1237, 48 h): 6.9 µM (≈ 1.95 µg/mL); Ratio (Candida albicans [15]): 2 - 8; Ratio (Candida parapsilosis [16]): 2 - 8; Activity (A549): Toxic; MIC (Candida albicans [17]; Candida albicans, ATCC 64124, 48 h): 3.5 µM (≈ 0.989 µg/mL); MIC (Candida albicans [18]; Candida albicans, ATCC MYA-2310, 48 h): 3.5 µM (≈ 0.989 µg/mL); Activity (HEK293): Toxic; MIC (Candida albicans [19]; Candida albicans, ATCC MYA-1003, 48 h): 6.9 µM (≈ 1.95 µg/mL); MIC (Candida albicans [20]; Candida albicans, ATCC MYA-2876, 48 h): 3.5 µM (≈ 0.989 µg/mL); Activity (BEAS-2B): Toxic
C[C@@H](c1ncncc1F)[C@](O)(Cn1cncn1)c1ccc(F)cc1F [VORICONAZOLE]	0.015 µg/mL	62.5 µg/mL (≈ 179 µM)	62.5 µg/mL (≈ 179 µM)			0.12 µg/mL											Activity (Candida albicans [21]): 1.56 to 2.79%; Activity (Candida parapsilosis [22]): Active; Activity (Candida albicans [23]): 18.5%; MIC=<50 (Candida albicans [14]): 22.3 µM (≈ 7.79 µg/mL); MIC=<50 (Candida parapsilosis [4]): <0.06 µM; Activity (Candida albicans [24]): 64.9%; MIC=<50 (Pichia kudriavzevii): 0.34 µM (≈ 0.119 µg/mL); Activity (Nakaseomyces glabratus [25]): Active; Activity (Candida albicans [26]): 10.1%; MIC=<50 (Nakaseomyces glabratus [8]): 0.17 µM (≈ 0.0594 µg/mL); MIC=<50 (Aspergillus terreus): 0.34 µM (≈ 0.119 µg/mL); MIC=<50 (Candida albicans [17]): 11.2 µM (≈ 3.91 µg/mL); MIC=<50 (Candida albicans [18]): 2.8 µM (≈ 0.978 µg/mL); MIC=<50 (Candida albicans [19]): 5.6 µM (≈ 1.96 µg/mL); MIC=<50 (Candida albicans [11]): 5.6 µM (≈ 1.96 µg/mL); MIC=<50 (Aspergillus nidulans [12]): 0.34 µM (≈ 0.119 µg/mL); Activity (Candida albicans [27]): 2.14%; MIC=<50 (Candida albicans [20]): 5.6 µM (≈ 1.96 µg/mL); Activity (Candida albicans [28]): Active
